Assay [1] concerns the target T1, Kappa-type opioid receptor (Homo sapiens, UniProt P41145). Nature of the assay: Effective concentration for activation of human Opioid receptor kappa 1 expressed in chinese hamster ovary cells to enhance [35S]GTP-gamma-S, binding. It counts as functional, cell-based. The method in brief: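 EC50 for human κ-opioid receptor activation, read as enhancement of [35S]GTPγS binding. Mean of at least three independent experiments, each run in duplicate.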
(Binding of GTPγS marks nucleotide exchange on a G protein.)

Assay [2] concerns the target T1, Kappa-type opioid receptor. Nature of the assay: Activation of human Opioid receptor kappa 1 expressed in chinese hamster ovary cells to enhance [35S]GTP-gamma-S, binding compared to U50,488H. It is filed as functional, cell-based. The method in brief:
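Agonist efficacy at human κ-opioid receptor, read as enhancement of [35S]GTPγS binding and expressed as % of the maximal response to U50,488H. Mean of at least three independent experiments, each run in duplicate.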

Assay [3] deals with T1, Kappa-type opioid receptor. Nature of the assay: Inhibition of [3H]diprenorphine binding to human Opioid receptor kappa 1 expressed in chinese hamster ovary cells. It is filed as cell-based, CHO. An outline of the steps:
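Ki from inhibition of [3H]diprenorphine binding to human κ-opioid receptor. Mean of at least three independent experiments, each run in duplicate.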

Consider 18 compounds from ChEMBL document CHEMBL1145271 (Bioorg Med Chem Lett, 2005).

Where only a bound is given, the exact number is not on record here.

T1 sequence (P41145 whole entry): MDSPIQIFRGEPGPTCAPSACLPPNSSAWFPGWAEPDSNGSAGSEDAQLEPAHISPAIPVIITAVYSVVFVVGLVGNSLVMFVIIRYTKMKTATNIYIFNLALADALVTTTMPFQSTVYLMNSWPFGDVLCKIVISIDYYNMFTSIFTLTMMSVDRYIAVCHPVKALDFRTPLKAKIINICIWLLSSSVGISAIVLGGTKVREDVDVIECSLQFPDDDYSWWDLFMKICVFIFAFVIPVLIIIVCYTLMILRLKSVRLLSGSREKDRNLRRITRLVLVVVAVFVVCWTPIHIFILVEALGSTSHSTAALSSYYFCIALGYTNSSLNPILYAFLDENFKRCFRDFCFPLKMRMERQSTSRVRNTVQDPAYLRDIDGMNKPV

In general, EC50 refers to the concentration that produces a half-maximal response. What is called Ki is the dissociation constant of the complex between target and ligand, obtained from inhibition or displacement. A low value points to higher affinity. Take `CCCC(=O)O[C@H]1C[C@@H](C(=O)OC)[C@]2(C)CC[C@H]3C(=O)O[C@H](c4ccoc4)C[C@]3(C)[C@H]2C1=O`: the EC50 in assay [1] was found to be 9.9 nM. For the same compound, the Efficacy in assay [2] was 97%. For the same compound, the Ki in assay [3] was 4.9 nM.

Regarding `CCN[C@@H]1C[C@@H](C(=O)OC)[C@]2(C)CC[C@H]3C(=O)O[C@H](c4ccoc4)C[C@]3(C)[C@H]2C1=O`, the 50% effective concentration (EC50) in assay [1] worked out at 68.9 nM. This compound also had an inhibitory constant (Ki) in assay [3] of 28.9 nM.

Consider `COC(=O)[C@@H]1C[C@H](O)C(=O)[C@H]2[C@@]1(C)CC[C@H]1C(=O)O[C@H](c3ccoc3)C[C@]21C`, for which, in assay [2], the Efficacy worked out at 98%.

For `COC(=O)[C@@H]1C[C@H](OC(N)=O)C(=O)[C@H]2[C@@]1(C)CC[C@H]1C(=O)O[C@H](c3ccoc3)C[C@]21C`, in assay [1], the EC50 was determined as 6.2 nM. In assay [2], the Efficacy amounted to 99%. Further, the inhibition constant (Ki) in assay [3] was 3.2 nM.

Turning to `CN[C@@H]1C[C@@H](C(=O)OC)[C@]2(C)CC[C@H]3C(=O)O[C@H](c4ccoc4)C[C@]3(C)[C@H]2C1=O`, in assay [3], the inhibition constant (Ki) is above 10000 nM.

As for `COC(=O)[C@@H]1C[C@@H](N(C)C)C(=O)[C@H]2[C@@]1(C)CC[C@H]1C(=O)O[C@H](c3ccoc3)C[C@]21C`, the EC50 in assay [1] was determined as 343 nM. Also, the Efficacy in assay [2] was determined as 105%. In addition, the inhibition constant (Ki) in assay [3] came to 90.9 nM.

Regarding `CCCCO[C@H]1C[C@@H](C(=O)OC)[C@]2(C)CCC3C(=O)O[C@H](c4ccoc4)C[C@]3(C)[C@H]2C1=O` (stereo partly drawn), the EC50 in assay [1] was determined as 104 nM. Further, in assay [3], affinity was put at a Ki of 35.8 nM.

For the compound `COC(=O)[C@@H]1C[C@H](OCc2ccccc2)C(=O)[C@H]2[C@@]1(C)CCC1C(=O)O[C@H](c3ccoc3)C[C@@]12C` (stereo partly drawn), in assay [1], the EC50 stood at 161 nM. For the same compound, in assay [3], affinity was put at a Ki of 75.7 nM.

Turning to `CCNC(=O)O[C@H]1C[C@@H](C(=O)OC)[C@]2(C)CC[C@H]3C(=O)O[C@H](c4ccoc4)C[C@]3(C)[C@H]2C1=O`, in assay [1], the EC50 was above 1000 nM. Further, in assay [3], the Ki was determined as 462 nM.

In the case of `CNC(=O)O[C@H]1C[C@@H](C(=O)OC)[C@]2(C)CC[C@H]3C(=O)O[C@H](c4ccoc4)C[C@]3(C)[C@H]2C1=O`, the half-maximal effective concentration (EC50) in assay [1] turned out to be 201 nM. Also, the Efficacy in assay [2] was 81%. The same compound gave an inhibitory constant (Ki) in assay [3] of 83 nM.

`COC(=O)[C@@H]1C[C@H](OC(=O)CN(C)C)C(=O)[C@H]2[C@@]1(C)CC[C@H]1C(=O)O[C@H](c3ccoc3)C[C@]21C`: the inhibition constant Ki in assay [3] was above 10000 nM.

Consider `C=CCO[C@H]1C[C@@H](C(=O)OC)[C@]2(C)CCC3C(=O)O[C@H](c4ccoc4)C[C@]3(C)[C@H]2C1=O` (stereo partly drawn), for which the concentration giving a half-maximal response (EC50) in assay [1] worked out at 145 nM. In addition, the Efficacy in assay [2] is 106%. Also, the affinity in assay [3], expressed as Ki, was 60.1 nM.

In the case of `CCCO[C@H]1C[C@@H](C(=O)OC)[C@]2(C)CC[C@H]3C(=O)O[C@H](c4ccoc4)C[C@]3(C)[C@H]2C1=O` [SALVINORIN A PROPYL ETHER], the 50% effective concentration (EC50) in assay [1] came to 67.4 nM. Besides, the Efficacy in assay [2] was 100%. For the same compound, in assay [3], the inhibition constant Ki is 28.7 nM.

For `CCO[C@H]1C[C@@H](C(=O)OC)[C@]2(C)CC[C@H]3C(=O)O[C@H](c4ccoc4)C[C@]3(C)[C@H]2C1=O`, the Efficacy in assay [2] worked out at 103%.

For `COC(=O)[C@@H]1C[C@H](OC)C(=O)[C@H]2[C@@]1(C)CC[C@H]1C(=O)O[C@H](c3ccoc3)C[C@]21C`, the concentration for a half-maximal effect (EC50) in assay [1] turned out to be 389 nM. Moreover, the Efficacy in assay [2] turned out to be 98%. The Ki in assay [3] amounted to 220 nM.

Turning to `COC(=O)[C@@H]1C[C@H](OC(=O)CNC(C)=O)C(=O)[C@H]2[C@@]1(C)CC[C@H]1C(=O)O[C@H](c3ccoc3)C[C@]21C`, the Ki in assay [3] is above 10000 nM.

In the case of `CCC(=O)O[C@H]1C[C@@H](C(=O)OC)[C@]2(C)CC[C@H]3C(=O)O[C@H](c4ccoc4)C[C@]3(C)[C@H]2C1=O`, the concentration for a half-maximal effect (EC50) in assay [1] came out at 20.4 nM. For the same compound, the Efficacy in assay [2] came out at 94%. Further, the Ki in assay [3] is 7.2 nM.

For `COC(=O)[C@@H]1C[C@H](OC(=O)[C@H](C)N)C(=O)[C@H]2[C@@]1(C)CC[C@H]1C(=O)O[C@H](c3ccoc3)C[C@]21C`, in assay [3], the inhibition constant (Ki) is above 10000 nM.
